# Measurements: ChEMBL document CHEMBL1135697, “Formaldehyde-induced DNA cross-link of indolizino[1,2-b]quinolines derived from the A-D rings of camptothecin” (J Med Chem, 2002)
# Assays:
# Assay type in all cases: functional
# Bos taurus [1] = organism: Bos taurus; test: Absorption spectral changes upon addition of 200 uM calf thymus DNA to drug solution at 20 uM in 1 mM Na cacodylate buffer at pH 7.0
# Method in brief: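 Read-out is UV-visible absorption of the drug before and after DNA addition. Hypochromism (H) and bathochromic shift (Δλ) are reported.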
# Calf thymus DNA [2] = test: Binding constant to reduce by 50% the fluorescence of ethidium bromide bound to calf thymus DNA; conditions: Bos taurus
# Method in brief: (§1)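 Competitive fluorometric displacement of ethidium bromide prebound to calf thymus DNA. The drug level that cuts ethidium fluorescence by 50% is found, and the binding constant is calculated from it.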
# Bos taurus [3] = organism: Bos taurus; test: Variation in melting temperature performed in BPE buffer at pH 7.1,using 10 uM drug and 20 uM calf thymus DNA (CT)
# Method in brief: (§2)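 UV melting is monitored at 260 nm with a 1 °C/min heating ramp. BPE buffer is 6 mM Na2HPO4, 2 mM NaH2PO4 and 1 mM EDTA, pH 7.1. DNA is calf thymus or poly(dAdT)2 at 20 μM. ΔTm = Tm(complex) − Tm(DNA alone).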
# Bos taurus [4] = organism: Bos taurus; test: Variation in melting temperature performed in BPE buffer at pH 7.1,using 10 uM drug and 20 uM calf thymus poly (dAT); method in brief: as §2
# Calf thymus DNA [5] = test: Binding constant to reduce by 50% the fluorescence of ethidium bromide bound to calf thymus DNA; No displacement of DNA-bound ethidium bromide at 50 uM; conditions: Bos taurus; method in brief: as §1
SMILES,Bathochromic shift (Bos taurus [1]) [nm],Hypochromic shift (Bos taurus [1]) [%],K app x10e6 (Calf thymus DNA [2]) [M⁻¹],ΔTm (Bos taurus [3]) [°C],ΔTm (Bos taurus [4]) [°C],K app x10e6 (Calf thymus DNA [5])
Cc1cc2n(c(=O)c1C(N)=O)Cc1cc3ccc(OCCN4CCCCC4)cc3nc1-2,8,35.8,0.2,4.6,12.8,
Cc1cc2n(c(=O)c1CN)Cc1cc3cc(OCCN4CCCCC4)ccc3nc1-2,9,35.3,2.5,13.6,19.8,
Cc1cc2n(c(=O)c1CN)Cc1cc3ccc(OCCN4CCCCC4)cc3nc1-2,11,38.6,8.4,19.4,28.6,
Cc1cc2n(c(=O)c1C(N)=O)Cc1cc3cc(OCCN4CCCCC4)ccc3nc1-2,9,33,0.29,1.2,5.8,
Cc1cc2n(c(=O)c1CN)Cc1cc3ccccc3nc1-2,8,33.1,,1.9,3,No displacement of DNA-bound ethidium bromide at 50 uM
Cc1cc2n(c(=O)c1C(N)=O)Cc1cc3ccccc3nc1-2,0,2.7,,0,0,No displacement of DNA-bound ethidium bromide at 50 uM
